# High-throughput results from PubChem.
# Only some compounds are listed: those with a hit (about 12% of all), similar ones and a draw of the others.
# Arbovirus anti – blocks arbovirus infection | arbovirus infection cell-based antiviral screen | inhibition, % at 10 µM | 200,000 compounds, 0.37% hits | AID 1251; in the data active means inhibition above about 30%
# Rad51 HR inh – Rad51 (human) homologous recombination inhibition; Q06609; hRad51 DNA strand exchange, fluorescence dequenching; inhibition, % at 10 µM; 200,000 compounds, 0.085% hits; AID 1385;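 active means inhibition above 40% at the single screening dose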
#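 System: hRad51 filaments on single-stranded DNA; reagent: Fluorescein- and BHQ1-tagged 47-mer duplex; compound dosing: one concentration, 10 µM final; timing: filaments 15 min 37 °C, then compound 30 min; measured by: fluorescein emission 520 nm, excitation 485 nm; benchmarks: per-plate controls and blanks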
# Wee1 stabilizer – inhibitors of human Wee1 degradation; HeLa Luc-Wee1K328M stability, luciferase luminescence; 100% = proteasome inhibitor MG132 effect; reporter increase, % at 5 µM; 220,000 compounds, 1.2% hits; P30291;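 active means activation above the mean of all tested compounds plus 3 SD, set per screening run, cut at about 8.8% in these data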;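 further: cells exposed to compound for 20 h before luminescence read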
# L major viab – Leishmania major promastigote growth inhibition; Leishmania major promastigotes, resazurin fluorescence viability; inhibition, % at 10 µM; 200,000 compounds, 9% hits; AID 1063;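 further: promastigotes grown with compound for 44 hours at 28 °C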
# PKD1 kinase inh – inhibitors of human PKD1 kinase | 200,000 compounds, 0.056% hits | AID 797 | inhibition, % (concentration not given with the values) | PKD1 kinase fluorescence polarization assay
# Target sequence (Q15139 whole entry, looked up): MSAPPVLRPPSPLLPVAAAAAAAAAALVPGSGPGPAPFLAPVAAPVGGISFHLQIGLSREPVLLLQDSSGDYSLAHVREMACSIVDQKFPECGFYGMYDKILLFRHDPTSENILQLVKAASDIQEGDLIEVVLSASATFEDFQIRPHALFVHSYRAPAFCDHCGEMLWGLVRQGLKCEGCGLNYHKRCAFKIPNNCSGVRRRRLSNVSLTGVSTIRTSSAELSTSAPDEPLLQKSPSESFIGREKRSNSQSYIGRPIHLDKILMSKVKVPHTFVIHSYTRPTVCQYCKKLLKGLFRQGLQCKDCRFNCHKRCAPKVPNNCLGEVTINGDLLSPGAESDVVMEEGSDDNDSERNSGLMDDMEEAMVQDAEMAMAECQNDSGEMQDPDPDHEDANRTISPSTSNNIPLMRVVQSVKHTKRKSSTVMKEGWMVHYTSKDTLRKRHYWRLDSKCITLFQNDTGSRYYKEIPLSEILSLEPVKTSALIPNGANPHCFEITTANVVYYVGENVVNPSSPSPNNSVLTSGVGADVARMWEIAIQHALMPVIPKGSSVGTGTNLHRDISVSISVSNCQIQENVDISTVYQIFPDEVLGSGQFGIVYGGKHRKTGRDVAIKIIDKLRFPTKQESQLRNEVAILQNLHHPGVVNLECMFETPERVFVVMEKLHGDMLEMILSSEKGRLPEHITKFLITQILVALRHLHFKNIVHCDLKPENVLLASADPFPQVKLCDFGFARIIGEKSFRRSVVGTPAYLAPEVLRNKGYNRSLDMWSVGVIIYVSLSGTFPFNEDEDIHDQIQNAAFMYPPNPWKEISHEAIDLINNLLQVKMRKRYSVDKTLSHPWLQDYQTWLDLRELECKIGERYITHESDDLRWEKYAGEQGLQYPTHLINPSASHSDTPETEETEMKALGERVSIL
# CHOP inh – inhibitors of CHOP induction in ER stress response; CHO-K1 CHOP-promoter luciferase, tunicamycin-induced, 15-18 h; inhibition, % at 10 µM; 220,000 compounds, 3.8% hits; AID 2732;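 active means compounds that reduced the stress-induced luciferase reporter signal by more than about 70% of percent inhibition, limit read from the data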
# Hits are given with their value; 0 = inactive; - = no result shown. Unless noted, no stated cut-off is given here; in the data, active means inhibition above about 50%; inactive means the rest.
SMILES,Arbovirus anti,Rad51 HR inh,Wee1 stabilizer,L major viab,PKD1 kinase inh,CHOP inh
CCOC(=O)C(NC(=O)Nc1ccc(C(N)=O)cc1)(c1ccccc1)C(F)(F)F (stereo not drawn),0,0,0,0,0,0
CC1(C)CC(=O)c2cc(OCC(=O)N3CCN(c4ccccc4F)CC3)ccc2O1,0,0,0,0,0,0
N#Cc1c(NCCCO)nc(-c2ccccc2)c2c1CCCC2,0,0,0,0,0,78
Cc1ccccc1OC(C)c1nc(-c2ccccc2)no1 (stereo not drawn),0,0,0,0,0,0
CCCCCc1c(C)nc(N2CCc3ccccc32)[nH]c1=O,0,0,0,0,0,73
Clc1ccc(OCc2noc(-c3ccsc3)n2)c(Cl)c1,-,0,0,-,-,0
C=CCN1C(=O)C(Cc2ccc(C)cc2)S/C1=N/N=C/c1ccco1 (stereo not drawn),0,0,0,0,0,76
Cc1ccc(-c2nn(-c3ccccc3)cc2C=O)o1,0,0,10.8,52.1,0,0
CCC(=O)NNC(=S)NC(=O)c1ccc(C)cc1,0,0,0,0,0,0
CCOc1ccc(-c2nnn(CC(=O)NCc3ccc(F)cc3)n2)cc1OCC,0,0,0,0,0,81.0
Cc1nc(Nc2ccc(Cl)cc2)c2nnn(Cc3ccccc3)c2n1,0,0,0,0,0,96
Cc1ccc(S(=O)(=O)N(C)c2c(C)ccc(S(=O)(=O)Nc3ccncc3)c2C)cc1,0,0,0,0,0,0
Cc1cc2nc(CCN(C(=S)NCC3CCCO3)C3CCCC3)[nH]c2cc1C (stereo not drawn),0,0,0,0,0,0
COc1ccc(C[C@H]2CN3C(=NC[C@@H]3C(C)C)N2C[C@H](C)NC(=O)c2ccc(C)c(Br)c2)cc1,0,0,0,68,0,0
CC[n+]1c(/C=C(\C)Nc2ccccc2)sc2ccccc21,0,0,0,99,0,0
Cc1cc(C)c(C)c(S(=O)(=O)N2CCN(CC(=O)Nc3sccc3C#N)CC2)c1C,0,0,0,57,0,0
O=C(N/N=C/c1cc([N+](=O)[O-])ccc1O)NC12CC3CC(CC(C3)C1)C2,0,0,0,0,0,0
CCCN(CC1CCCO1)C(=O)CCc1nnc(-c2cc(C)on2)o1 (stereo not drawn),0,0,0,0,0,0
COC(=O)c1ccccc1NC(=O)NCc1ccncc1,0,0,0,0,0,0
Nn1cnnc1N/N=C/c1ccc(Cl)c([N+](=O)[O-])c1,0,0,0,54,0,0
Cc1cc(C)c(S(=O)(=O)N(C)CC(=O)NCc2ccncc2)c(C)c1,0,0,0,0,0,0
NC(=O)/C=C\C(=O)Nc1cccc(C(F)(F)F)c1,0,0,0,95.8,0,0
COc1ccc(-c2nn(C)c(=O)[nH]2)cc1,-,0,11,-,-,0
CC1(C)C(N(O)C(=O)Nc2ccc(Cl)cc2)N(c2ccc(Cl)cc2)C(=O)N1CC(=O)NN (stereo not drawn),0,0,0,100,0,0
CCOC(=O)[C@@H]1[C@H]2COc3ccc(Br)cc3[C@@H]2N2C(=O)N(c3ccc(Cl)cc3)C(=O)[C@]12C,-,0,-,-,-,-
SMILES,Arbovirus anti,Rad51 HR inh,Wee1 stabilizer,L major viab,PKD1 kinase inh,CHOP inh
Oc1cccc(/C=N/Nc2cc(N3CCOCC3)nc(N3CCOCC3)n2)c1,0,0,0,61,0,0
O=C1C2C3C=CC(C4CC34)C2C(=O)N1/N=C/c1ccc([N+](=O)[O-])o1 (stereo not drawn),0,0,0,99,0,0
CCC(Cc1ccccc1)NC(=O)C1CCN(S(=O)(=O)c2c(C)noc2C)CC1 (stereo not drawn),0,0,0,92.3,0,0
COc1ccc2cc(C(c3nnnn3C(C)(C)C)N3CCSCC3)c(=O)[nH]c2c1 (stereo not drawn),0,0,0,0,0,0
COC(=O)C1=C(C)N(Cc2ccco2)C(=O)N[C@@H]1c1ccccc1,0,0,0,0,0,0
CN(C)CCCNc1c2c(nc3cc(-c4cccc(F)c4)nn13)CCC2,0,0,0,0,0,0
CC(C)CC(=O)Nc1ccc2c3c(cccc13)CC2,0,0,0,0,0,0
Cc1c(NC(=O)c2cccc(NS(C)(=O)=O)c2)c(=O)n(-c2ccccc2)n1C,-,-,0,-,-,0
Cc1ccccc1-n1nc(CSc2nc3ccccc3[nH]2)c(-c2ccccc2)c1N,40,0,0,0,0,0
CC(CCc1ccccc1)NCC(O)COc1ccccc1 (stereo not drawn),0,0,0,82.9,0,0
CCn1c2ccccc2c2cc(NC(=O)CSc3nnc(-c4ccc(OC)c(OC)c4)n3N)ccc21,0,0,0,95,0,0
O=[N+]([O-])c1ccc(-c2nc(NCc3ccccc3)c3ccccc3n2)cc1,0,0,0,0,0,90.3
COC(=O)c1ccc(NC(=S)N(Cc2cccnc2)Cc2ccco2)cc1,0,0,0,100,0,0
Cc1ccc(Cn2cccc(NC(=O)NC3CCCCC3)c2=O)cc1,0,0,0,86,0,0
CC(=O)c1sccc1NC(=O)CC(C)(C)CC(=O)O,-,-,0,-,-,0
COc1ccc2[nH]cc(CCNC(=O)C3CCCO3)c2c1 (stereo not drawn),0,-,10.8,0,0,0
Cn1c(-c2ccc3c(c2)OCO3)cnc1NCc1ccccc1Cl,0,0,0,96,0,0
CCc1ccc(NC(=O)CSC2=C(C#N)C(c3ccco3)C3=C(CCCC3=O)N2)cc1 (stereo not drawn),0,0,0,0,0,0
Cc1cccc(C)c1NC1=C(Cl)C(=O)OC1OC(C)C (stereo not drawn),0,0,0,50.1,0,0
c1ccc(CSc2nc3ccccc3[nH]2)cc1,-,0,0,-,-,0
COc1cccc(Cc2n[nH]c(=S)n2Cc2ccco2)c1,-,0,0,-,-,0
CCCc1noc2c1/C(=N\O)CC(c1ccccc1)C2 (stereo not drawn),0,0,0,0,0,0
COc1cc(OC)c2c(N)c(C#N)c(C(F)(F)C(F)(F)F)nc2c1,0,0,0,0,0,0
CC(=O)Nc1cccc(/C(C)=N/NC(=O)c2ccc(O)cc2)c1,0,0,10,0,0,0
NC(=S)Nc1cccc(O)c1,-,0,0,-,-,0
SMILES,Arbovirus anti,Rad51 HR inh,Wee1 stabilizer,L major viab,PKD1 kinase inh,CHOP inh
Nc1nc(CCl)nc(N(c2ccccc2)c2ccccc2)n1,-,0,0,-,-,0
COCc1ccc(CN2CCCC(CO)(Cc3cccc(OC)c3)C2)o1 (stereo not drawn),-,-,0,-,-,0
CCCN(CCC)CCCNC(=S)Nc1ccc2nc(N3CCCC3)cc(C)c2c1,0,0,0,87.2,0,0
O=C(NC1(C(F)(F)F)NC(=O)N(c2ccc(F)cc2)C1=O)c1cccs1 (stereo not drawn),0,0,0,0,0,0
Nc1nc2ccccc2n1CCOc1ccccc1Cl,0,0,0,100,0,0
C/C(=N\NC(=O)C1CCCN(S(=O)(=O)c2ccccc2)C1)c1ccncc1 (stereo not drawn),0,0,0,0,0,0
COc1ccc2c(c1)c1ncn(CCN3CCCCC3)c(=O)c1n2C,0,0,0,0,0,0
CC(=O)N(C(C)=O)n1c(/C=C/c2cccc([N+](=O)[O-])c2)nc2ccccc2c1=O,0,0,0,0,0,93
